Only some compounds are listed: those with a hit (about 1.5% of all), similar ones and a draw of the others.
APJ agonist – agonists of human APJ apelin receptor; P35414; CHO-K1 APJ PathHunter beta-arrestin, luminescence; 0% DMSO wells, 100% apelin; activation, % at 20 µM; actives 0.11% (n = 330,000);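 active = activation more than six SD over the plate average, tested at 20 µM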;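 note: 0% = DMSO alone and 100% = apelin-13 at 10 nM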
Target sequence (P35414 whole entry, looked up): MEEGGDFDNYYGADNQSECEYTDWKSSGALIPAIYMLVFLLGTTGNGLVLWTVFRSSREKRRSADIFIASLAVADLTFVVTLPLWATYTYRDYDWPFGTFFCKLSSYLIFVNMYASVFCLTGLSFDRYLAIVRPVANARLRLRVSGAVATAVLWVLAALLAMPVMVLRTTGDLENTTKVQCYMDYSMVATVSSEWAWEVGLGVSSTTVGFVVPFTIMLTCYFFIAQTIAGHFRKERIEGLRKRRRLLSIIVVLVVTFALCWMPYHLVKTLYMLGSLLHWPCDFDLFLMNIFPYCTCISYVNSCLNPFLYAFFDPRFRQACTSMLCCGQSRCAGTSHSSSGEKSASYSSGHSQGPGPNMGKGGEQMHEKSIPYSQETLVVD
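Test system – PathHunter CHO-K1 APJ (AGTRL-1) beta-arrestin reporter cells · Input – 1000 cells/well · Compound – single test compound dose, 20 µM final, 1% DMSO · Times – compound stimulation 90 min at 25 °C, detection 60 min · Technique – beta-gal luminescence · Read-out basis – APJ–arrestin association signal · Control set – negative DMSO alone, positive Apelin-13 at 10 nM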
CCR6 antag – blocks CCL20-driven beta-arrestin recruitment at human CCR6; P51684; CHO-K1 CCR6 PathHunter beta-arrestin, luminescence, CCL20-stimulated; inhibition, % at 20 µM; actives 0.49% (n = 340,000);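 active = compounds whose inhibition of the agonist-driven luminescence signal at 20 µM reaches about 50%, limit read from the data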;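 note: cells stimulated with CCL20 at 14 nM final; plate controls were DMSO with CCL20 for no effect and DMSO without agonist for full effect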
APJ antagonist – blocks the human apelin receptor APJ; AID 2521; inhibition, % at 20 µM; P35414; actives 0.32% (n = 330,000); CHO-K1 APJ beta-arrestin complementation, luminescence;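 active = inhibition above about 40% at 20 µM, limit read from the data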;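 note: cells challenged with 10 nM apelin-13 agonist together with compound; plate controls were apelin-13 plus DMSO wells for no effect and DMSO wells lacking apelin-13 for full effect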
CXCR6 block – blocks human CXCR6 beta-arrestin recruitment; CHO-K1 PathHunter CXCR6 beta-arrestin, luminescence; inhibition, % at 20 µM; actives 0.36% (n = 360,000); AID 602244; in the data active = inhibition above about 34%, passing the limit was not always enough;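 note: antagonist mode with CXCL16 agonist at 10 nM final; 0% = 10 nM CXCL16 with DMSO and 100% = unstimulated wells without agonist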
EBI2 block – antagonists of human EBI2 receptor; AID 651636; actives 0.81% (n = 360,000); P32249; inhibition, % at 5 µM; EBI2 beta-arrestin recruitment, luminescence, 7a,25-OHC stimulated; in the data active = inhibition above about 38%;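 note: enzyme fragment complementation signal reports receptor beta-arrestin coupling in cells; 0% = agonist plus DMSO wells and 100% = wells without agonist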
EBI2 antag conf – EBI2 (human) antagonism, single concentration confirmation. shares compounds with EBI2 block. EBI2 beta-arrestin luminescence, 7a,25-OHC antagonism. inhibition, % at 5 µM. actives 29% (n = 2,400). AID 651997;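 active = inhibition of at least 50%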
EBI2 agonist – counter-screen for EBI2 antagonists: EBI2 agonist activity; 2,400 tested, under 10 active; EBI2-expressing cells, agonist mode, luminescence, 60 min; 0% vehicle, 100% 7α,25-dihydroxycholesterol control; activation, % at 5 µM; shares compounds with EBI2 block;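 active = activation of at least 50%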
bGal counter – counter-screen for EBI2 antagonists: E. coli beta-galactosidase inhibition; shares compounds with EBI2 block; purified beta-galactosidase, luminescent Galacton Star, 15 min; inhibition, % at 5 µM; actives 1% (n = 2,400);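 active = replicate-average signal at least 3 plate SD below neutral wells, shown as high inhibition, flagging enzyme-inhibiting false positives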;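 note: 0% = DMSO wells with enzyme and 100% = wells lacking enzyme; higher means stronger loss of beta-gal luminescence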
* hit, by the source's call; · = no result shown.

SMILES	APJ agonist	CCR6 antag	APJ antagonist	CXCR6 block	EBI2 block	EBI2 antag conf	EBI2 agonist	bGal counter
COc1ccc(CN2C(=O)C(Cc3ccccc3)Nc3ncnc(N4CCCCC4)c32)cc1 (stereo unspecified)	-12	43	-32	31	7	·	·	·
O=C(COc1ccc(Br)cc1)N1CCN(c2ccccc2)CC1	-1	26	-17	2	82*	67*	0	8
COc1ccc([C@H]2CC(=O)C=C(c3cc(C(F)(F)F)cc(C(F)(F)F)c3)C2)cc1	-3	1	2	2	35	·	·	·
CCOC(=O)C1CCN(C(=O)/C=C/c2ccc(OC)cc2)CC1	-1	3	-5	-3	87*	75*	0	-5
CCOC1=C2[C@@H](CN(S(=O)(=O)c3ccc(C)cc3)[C@H]2c2ccccc2)[C@H]2C(=O)N(Cc3ccccc3)C(=O)[C@H]2C1	·	·	·	6	6	·	·	·
CN1CCN(CCNC(=O)c2ccc3nc(-c4ccc(F)cc4)c(-c4ccc(F)cc4)nc3c2)CC1	-2	15	17	6	-18	·	·	·
Cc1cccc(C)c1NC(=O)COC(=O)/C=C/c1ccc(S(=O)(=O)N2CCOCC2)cc1	1	0	-2	-1	-6	·	·	·
COc1ccc(S(=O)(=O)N2CCN(C(=O)c3cc(-c4ccc(Br)cc4)n[nH]3)CC2)cc1OC	25	-16	-4	-19	72*	45	2	4
CCN1CCN(C(=O)/C=C/c2ccc(OC)cc2)CC1	2	5	3	-1	88*	74*	2	7
COc1ccc(C2=CC(=O)C[C@H](c3ccc(OC)cc3)C2)cc1	-5	-3	1	0	54*	44	-1	-9
COc1cc2c(cc1OC)C(CNC(=O)C=Cc1cc(OC)c(OC)c(OC)c1)C2 (stereo unspecified)	·	·	·	-3	50*	32	1	4
COc1ccccc1CNC(=O)COc1ccc(S(=O)(=O)N2CCOCC2)cc1C	4	4	2	3	1	·	·	·
COC(=O)c1cc2c(C)nn(-c3ccccc3)c2s1	-1	-7	-2	-6	9	·	·	·
CCOc1ccc(NC(=S)N2c3ccccc3CC2C)cc1 (stereo unspecified)	0	-7	-10	-17	66*	-5	0	5
O=C(c1ccccc1F)N1CCN(c2ccc([N+](=O)[O-])cc2-n2cccc2)CC1	-4	22	15	13	7	·	·	·
Cc1c(C(=O)N2CCN(CCc3ccccc3)CC2)oc2ccccc12	-3	12	16	2	18	·	·	·
Cc1ccc(SCC(=O)N2CCN(c3ccccn3)CC2)cc1	-2	0	-10	1	73*	50*	3	4
Cc1ccc(CSCCNC(=O)/C=C/c2ccc(Cl)cc2)cc1	2	-9	-11	1	53*	29	2	-1
C[C@@H]1CN([C@@H](C)CO)S(=O)(=O)c2ccc(Br)cc2O[C@H]1CN(C)C(=O)c1ccccc1F	·	·	·	8	-3	·	·	·
COc1ccc(C(=O)NC(C(=O)NCc2ccccn2)C(C)C)cc1 (stereo unspecified)	-3	13	-7	4	-5	·	·	·
COc1ccc(OCC(=O)N2CCN(C(=O)COc3ccc(Br)cc3)CC2)cc1	0	5	0	4	80*	56*	0	9
O=C(/C=C/c1ccco1)N1CCCC(c2ccccc2)C1 (stereo unspecified)	-5	17	19	7	6	·	·	·
COc1ccc(C(=O)CCNc2ccc(F)cc2)cc1	2	-10	-4	-10	11	·	·	·
COc1ccc(/C=C(\C#N)C(=O)Nc2cc(S(=O)(=O)N3CCOCC3)ccc2N2CCCC2)cc1	-1	-7	11	-7	80*	84*	-1	-19
CCOc1ccc(N2CC(C(=O)Nc3cccc(S(=O)(=O)N4CCCCC4)c3)CC2=O)cc1 (stereo unspecified)	-1	-16	-8	-5	39	·	·	·
SMILES	APJ agonist	CCR6 antag	APJ antagonist	CXCR6 block	EBI2 block	EBI2 antag conf	EBI2 agonist	bGal counter
O=C(Nc1ccccc1Cl)c1ccc(-c2ccccn2)s1	-4	12	18	-2	-9	·	·	·
CC(C)C[C@@H](CN1CCC[C@@H]1CN1C(=S)NC[C@@H]1Cc1ccc(O)cc1)N1C[C@H](Cc2ccccc2)N(CCc2ccccc2)C1=S	·	·	·	0	47*	6	-1	-7
CC(OC(=O)c1ccc([N+](=O)[O-])o1)C(=O)Nc1nc(-c2ccc(F)c(F)c2)cs1 (stereo unspecified)	24	-6	-123	-34	-26	·	·	·
O=C(O)c1ccc(-c2ccc(Cl)cc2Cl)o1	-3	-4	-13	4	-5	·	·	·
COC(=O)[C@@]12C[C@@H](CC(=O)N3CCN(C(=O)C4CC4)CC3)C(=O)N(CCc3ccc(OC)c(OC)c3)C1=CCC(C)(C)C2	·	·	·	·	0	·	·	·
COc1ccc(N2CCN(C(=O)CSc3ccc(C)cc3)CC2)cc1	-3	5	3	4	64*	58*	1	3
O=C(CN1CCN(S(=O)(=O)c2ccccc2)CC1)Nc1ccc(Cl)c(Cl)c1	1	22	2	-17	61*	45	1	-2
CC(C)C[C@H]1CNC(=S)N1C[C@H]1CCCN1C[C@H](CC(C)C)N1C[C@H](Cc2ccc(O)cc2)N(CCc2ccccc2)C1=S	·	·	·	12	43*	14	1	8
O=C(CSc1nc(Nc2ccccc2)nc(N2CCOCC2)n1)Nc1ccc(Br)cc1F	9	-4	-23	-1	46*	-2	-1	-12
COC(=O)c1cc(=O)n(Cc2ccc(F)cc2)c(=Nc2ccccc2)s1	-4	26	8	15	60*	62*	0	7
O=C(COc1ccc(Cl)cc1)N1CCN(c2ccc([N+](=O)[O-])c(N3CCOCC3)c2)CC1	-2	6	-7	-10	85*	61*	0	9
O=C1CCCC2=C1C(c1cccs1)Nc1ccc3ncccc3c12 (stereo unspecified)	-2	8	10	-4	21	·	·	·
O=C(c1ccc2ncsc2c1)N1CCN(c2cccc(C(F)(F)F)c2)CC1	8	-2	14	-1	54*	13	0	-10
Cc1ccccc1OCCC(=O)N1CCN(S(=O)(=O)c2ccccc2F)CC1	4	-2	14	-1	25	·	·	·
O=C(NCc1ccco1)c1cc([N+](=O)[O-])ccc1N1CCCCC1	-4	17	6	0	53*	39	1	3
CCN(CC)S(=O)(=O)c1cccc(-c2nnc(SCCOc3ccccc3)o2)c1	-7	13	10	10	34	·	·	·
CC1(C)CCCC2(C)C1CCC1(C)OC(=O)CCC12 (stereo unspecified)	·	·	·	-8	3	·	·	·
CCOc1ccc(S(=O)(=O)N2CCC(C(=O)OC(C)C(=O)N(C)C3CCCCC3)CC2)cc1 (stereo unspecified)	6	1	7	3	1	·	·	·

Assay outcomes from PubChem BioAssay.
